What was measured:
[1] = system: A-431; experiment: Cytotoxicity against human A431 cells assessed as cell viability at 25 uM after 72 hrs by Alamar blue assay; format: functional; settings: A-431, 72 h, read-out: Activity
Method in brief: (§1)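 Cells were grown in DMEM with 10% FBS at 37 °C, 5% CO2, humidified. Log-phase cells were seeded in 96-well plates at a fixed density and allowed to adhere for 24 h. Compound or vehicle-only control was added to duplicate wells at one fixed concentration for 72 h. Alamar Blue fluorescence was read (ex 555, em 585 nm) as % viability (0% = total growth inhibition). Assays were run in triplicate.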

[2] = system: HT-29; experiment: Cytotoxicity against human HT-29 cells assessed as cell viability at 25 uM after 72 hrs by Alamar blue assay; format: functional; settings: HT-29, 72 h, read-out: Activity; method in brief: as §1
[3] = Cytotoxicity against human H460 cells assessed as cell viability at 25 uM after 72 hrs by Alamar blue assay; format: functional; settings: NCI-H460, 72 h, read-out: Activity; method in brief: as §1
[4] = system: DU-145; experiment: Cytotoxicity against human DU145 cells assessed as cell viability at 25 uM after 72 hrs by Alamar blue assay; format: functional; settings: DU-145, 72 h, read-out: Activity; method in brief: as §1
[5] = system: MCF7; experiment: Cytotoxicity against human MCF7 cells assessed as cell viability at 25 uM after 72 hrs by Alamar blue assay; format: functional; settings: MCF7, 72 h, read-out: Activity; method in brief: as §1
[6] = system: DU-145; experiment: Cytotoxicity against human DU145 cells assessed as cell viability after 72 hrs by Alamar blue assay; format: functional, cell-based; settings: DU-145, 72 h
Method in brief: (§2)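 This was a dose–response Alamar Blue assay run in triplicate. Cells were kept in DMEM with 10% FBS (37 °C, 5% CO2, humidified). Log-phase cells were plated at a fixed density in 96-well plates and left to adhere for 24 h. Compound or vehicle was added to duplicate wells. After 72 h exposure, metabolic activity was measured by fluorescence (ex 555, em 585 nm).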

[7] = system: A-431; experiment: Cytotoxicity against human A431 cells assessed as cell viability after 72 hrs by Alamar blue assay; format: functional, cell-based; settings: A-431, 72 h; method in brief: as §2
[8] = system: MRC5; experiment: Cytotoxicity against human MRC5 cells assessed as cell viability after 72 hrs by Alamar blue assay; format: cell-based; settings: MRC5, 72 h; method in brief: as §2
[9] = Cytotoxicity against human H460 cells assessed as cell viability after 72 hrs by Alamar blue assay; format: functional, cell-based; settings: NCI-H460, 72 h; method in brief: as §2
[10] = system: MCF7; experiment: Cytotoxicity against human MCF7 cells assessed as cell viability after 72 hrs by Alamar blue assay; format: functional, cell-based; settings: MCF7, 72 h; method in brief: as §2
[11] = system: HT-29; experiment: Cytotoxicity against human HT-29 cells assessed as cell viability after 72 hrs by Alamar blue assay; format: functional, cell-based; settings: HT-29, 72 h; method in brief: as §2

Row | Compound | viability at 25 µM [1] [%] | viability at 25 µM [2] [%] | viability at 25 µM [3] [%] | viability at 25 µM [4] [%] | viability at 25 µM [5] [%] | IC50 [6] [µM] | IC50 [7] [µM] | IC50 [8] [µM] | IC50 [9] [µM] | IC50 [10] [µM] | IC50 [11] [µM]
1 | COc1cc(OC)c2c(=O)c(-c3ccc(F)cc3)c[nH]c2c1 | 103 | 114 | 86 | 88.7 | – | – | – | – | – | – | –
2 | COc1cc(O)c2c(=O)c(-c3ccc(Br)cc3)c[nH]c2c1 | 104 | 29.2 | 65.5 | 73.5 | 52.6 | – | – | – | – | – | –
3 | COc1cc(O)c2c(=O)c(-c3ccc(C)cc3)c[nH]c2c1 | 76.5 | 29.6 | 50.7 | 85.1 | – | – | – | – | – | – | –
4 | COc1cc(OC)c2c(=O)c(-c3ccc(C)cc3)c[nH]c2c1 | 89.9 | 102 | 53.8 | 76.6 | – | – | – | – | – | – | –
5 | COc1cc(O)c2c(=O)c(-c3ccc(F)cc3)c[nH]c2c1 | 71.4 | 31.2 | 38.9 | 43.4 | – | – | – | – | – | – | –
6 | COc1cc(O)c2c(=O)c(-c3cccc(Br)c3)c[nH]c2c1 | 1 | 14.1 | 2 | 10 | – | 9.5 | 5.5 | 6.7 | 9.2 | 21.9 | 3.6
7 | COc1cc2c(c(OC)c1)C(=O)[C@@H](c1ccccc1)CN2 | 98.3 | 98.8 | 87.6 | 95.4 | 83.6 | – | – | – | – | – | –
8 | COc1cc(OC)c2c(=O)c(-c3cccc(Br)c3)c[nH]c2c1 | 66.5 | 37.8 | 43.9 | 71.8 | – | – | – | – | – | – | –
9 | O=C1c2c(O)cc(O)cc2NCC1c1ccccc1 (stereo not given) | 98.5 | 98.5 | 74.5 | 83.1 | 121 | – | – | – | – | – | –
10 | COc1ccc(C2CNc3cc(OC)cc(O)c3C2=O)cc1 (stereo not given) | 108 | 97.3 | 94.1 | 106 | 85.7 | – | – | – | – | – | –
11 | COc1cc(O)c2c(c1)NCC(c1ccccc1)C2=O (stereo not given) | 90.8 | 90.8 | 78 | 81.6 | 83.2 | – | – | – | – | – | –
12 | COc1ccc([C@H]2CNc3cc(OC)cc(OC)c3C2=O)cc1 | 89.6 | 106 | 94.3 | 91.1 | 85.1 | – | – | – | – | – | –
13 | COc1cc(OC)c2c(=O)c(-c3ccc(Br)cc3)c[nH]c2c1 | 69.1 | 26.2 | 33.5 | 74.8 | 35.3 | – | – | – | – | – | –
